{"source": "paper PMC11261800", "about": "(Heliyon, 2024)", "molecules": {"B1": {"name": "Epidermal growth factor (protein, UniProt P01133 23-1207, looked up)", "Pro-epidermal growth factor": "PQHWSCPEGTLAGNGNSTCVGPAPFLIFSHGNSIFRIDTEGTNYEQLVVDAGVSVIMDFHYNEKRIYWVDLERQLLQRVFLNGSRQERVCNIEKNVSGMAINWINEEVIWSNQQEGIITVTDMKGNNSHILLSALKYPANVAVDPVERFIFWSSEVAGSLYRADLDGVGVKALLETSEKITAVSLDVLDKRLFWIQYNREGSNSLICSCDYDGGSVHISKHPTQHNLFAMSLFGDRIFYSTWKMKTIWIANKHTGKDMVRINLHSSFVPLGELKVVHPLAQPKAEDDTWEPEQKLCKLRKGNCSSTVCGQDLQSHLCMCAEGYALSRDRKYCEDVNECAFWNHGCTLGCKNTPGSYYCTCPVGFVLLPDGKRCHQLVSCPRNVSECSHDCVLTSEGPLCFCPEGSVLERDGKTCSGCSSPDNGGCSQLCVPLSPVSWECDCFPGYDLQLDEKSCAASGPQPFLLFANSQDIRHMHFDGTDYGTLLSQQMGMVYALDHDPVENKIYFAHTALKWIERANMDGSQRERLIEEGVDVPEGLAVDWIGRRFYWTDRGKSLIGRSDLNGKRSKIITKENISQPRGIAVHPMAKRLFWTDTGINPRIESSSLQGLGRLVIASSDLIWPSGITIDFLTDKLYWCDAKQSVIEMANLDGSKRRRLTQNDVGHPFAVAVFEDYVWFSDWAMPSVMRVNKRTGKDRVRLQGSMLKPSSLVVVHPLAKPGADPCLYQNGGCEHICKKRLGTAWCSCREGFMKASDGKTCLALDGHQLLAGGEVDLKNQVTPLDILSKTRVSEDNITESQHMLVAEIMVSDQDDCAPVGCSMYARCISEGEDATCQCLKGFAGDGKLCSDIDECEMGVPVCPPASSKCINTEGGYVCRCSEGYQGDGIHCLDIDECQLGEHSCGENASCTNTEGGYTCMCAGRLSEPGLICPDSTPPPHLREDDHHYSVRNSDSECPLSHDGYCLHDGVCMYIEALDKYACNCVVGYIGERCQYRDLKWWELRHAGHGQQQKVIVVAVCVVVLVMLLLLSLWGAHYYRTQKLLSKNPKNPYEESSRDVRSRRPADTEDGMSSCPQPWFVVIKEHQDLKNGGQPVAGEDGQAADGSMQPTSWRQEPQLCGMGTEQGCWIPVSSDKGSCPQVMERSFHMPSYGTQTLEGGVEKPHSLLSANPLWQQRALDPPHQMELTQ", "modifications": "Pro-epidermal growth factor"}}, "tested_on": "HaCaT cells", "experiment": "Proliferation of HaCaT keratinocytes, CCK-8", "assay_type": "cell-based, human", "conditions": "100 μM, positive control, 72 h, 0.4 % serum", "procedure,_shortened": "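HaCaT keratinocytes, grown at 37 °C in DMEM with 10 % (v/v) FBS, were seeded at 5 × 10^3 cells/well and cultured for 24 h. They were then serum-starved for 24 h in DMEM with 0.4 % serum and exposed to test sample in the same medium for 72 h. After 2 h in 10 % CCK-8, A450 was read. Proliferative activity = (A2−A1)/(A3−A1) × 100 %, against untreated cells and cell-free blank; mean ± SD, n = 3.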", "data": [{"molecule": "B1", "values": [{"measurement": "cell viability (proliferation of HaCaT keratinocytes)", "value": 106.76, "unit": "%"}]}]}
